Reference: ChEMBL document CHEMBL3244342, “Haloacetamido analogues of 2-amino-2-deoxy-D-glucose and 2-amino-2-deoxy-D-galactose. Syntheses and effects on the Friend murine erythroleukemia” (J Med Chem, 1978)
pIC50: −log10 of the molar value. Active and inactive are the calls of the source. The rule behind the calls is not given here.

Tests used:
[1] = Toxicity in ip dosed BDF1 mouse assessed as animal killed administered as single dose; settings: in vivo
[2] = tested on: Leukemia cell; assay: Antitumor activity against DBA/2J mouse Friend erythroleukemia cells allografted ip dosed DBA/2 mouse assessed as increase in host survival time administered on days 1, 2 and 3 after tumor transplantation; format: functional, organism-based
[3] = Antiproliferative activity against DBA/2J mouse Friend erythroleukemia cells after 3 days by cell counter; format: functional, cell-based; settings: Leukemia cell, 72 h
Summary of the method: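 Log-phase suspension cultures in DMEM with 10% fetal calf serum, penicillin/streptomycin, 37 °C, 10% CO2, seeded at 10^5 cells/mL. Continuous exposure to a range of concentrations for 3 days. Water-insoluble agents given in ethanol (final ≤0.125%). Cells counted by Coulter counter. IC50 is the concentration giving 50% inhibition of multiplication versus vehicle-treated controls.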

[4] = tested on: Leukemia cell; assay: Induction of cell differentiation in DBA/2J mouse Friend erythroleukemia cells assessed as proportion of hemoglobin containing cells at IC50 concentration for antiproliferative effect after 3 days by benzidine peroxide staining; format: functional, cell-based
Summary of the method: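 Exponentially growing cells seeded at 10^5 cells/mL in DMEM with 10% fetal calf serum at 37 °C and 10% CO2, incubated 3 days with the analogue. Ethanol vehicle final ≤0.125%. Hemoglobin-containing cells scored by benzidine peroxide stain. Controls received no drug or the inducer bis(acetyl)diaminopentane.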

[5] = Inhibition of cell growth of DBA/2J mouse Friend erythroleukemia cells at 4 uM after 3 days in presence of bis(acetyl)diaminopentane; format: functional; settings: Leukemia cell, 72 h
Summary of the method: (§1)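 Exponentially growing cells seeded at 10^5 cells/mL, exposed for 3 days to 4.5 mM bis(acetyl)diaminopentane together with the analogue. Cell numbers counted by Coulter counter. Cytostasis expressed relative to untreated control cultures.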

[6] = Inhibition of bis(acetyl)diaminopentane-induced cell differentiation in DBA/2J mouse Friend erythroleukemia cells assessed as proportion of hemoglobin containing cells at 1 mM after 3 days by benzidine peroxide staining (reference value: 82.2 +/- 2.4%); format: functional; settings: Leukemia cell, 72 h
[7] = Inhibition of cell growth of DBA/2J mouse Friend erythroleukemia cells at 1 mM after 3 days in presence of bis(acetyl)diaminopentane; format: functional; settings: Leukemia cell, 72 h
Summary of the method: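 Log-phase Friend erythroleukemia cells (DBA/2J origin) were seeded at 10⁵ cells/mL in DMEM plus 10% fetal calf serum at 37 °C under 10% CO₂. Analogue at 1 mM was combined with the inducer bis(acetyl)diaminopentane at 4.5 mM. After 3 days, cell numbers were counted with a Coulter counter to give percent cytostasis.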

[8] = Inhibition of cell growth of DBA/2J mouse Friend erythroleukemia cells at 0.4 mM after 3 days in presence of bis(acetyl)diaminopentane; format: functional; settings: Leukemia cell, 72 h; summary of the method: as §1
[9] = Bis(acetyl)diaminopentane-induced cell differentiation in DBA/2J mouse Friend erythroleukemia cells assessed as proportion of hemoglobin containing cells at 0.4 mM after 3 days by benzidine peroxide staining (reference value: 82.2 +/- 2.4%); settings: Leukemia cell, 72 h

O=C(CBr)N[C@@H]1[C@@H](O)[C@H](O)[C@@H](CO)O[C@H]1O
LD50 [1]: > 2400 µmol/kg
Activity [2]: inactive

CC(=O)N[C@H]1[C@H](OC(C)=O)O[C@H](COC(C)=O)[C@@H](OC(C)=O)[C@@H]1OC(C)=O
pIC50 [3]: 3.40
Activity [2]: inactive

CC(=O)OC[C@H]1O[C@@H](OC(C)=O)[C@H](NC(=O)CBr)[C@@H](OC(C)=O)[C@H]1OC(C)=O
Activity [4]: inactive
LD50 [1]: 220 µmol/kg
pIC50 [3]: 5.40
inhibition at 4 µM [5]: 83%
Activity [2]: inactive

CC(=O)OC[C@H]1O[C@@H](OC(C)=O)[C@H](NC(=O)CCl)[C@@H](OC(C)=O)[C@H]1OC(C)=O
Activity [4]: inactive
LD50 [1]: 670 µmol/kg
pIC50 [3]: 4.82
Activity [2]: inactive

CC(=O)OC[C@H]1O[C@@H](OC(C)=O)[C@H](NC(=O)CBr)[C@@H](OC(C)=O)[C@@H]1OC(C)=O
Activity [4]: inactive
LD50 [1]: 210 µmol/kg
pIC50 [3]: 5.52
Activity [2]: inactive

O=C(CF)N[C@@H]1[C@@H](O)[C@H](O)[C@@H](CO)O[C@H]1O
Activity [4]: inactive
LD50 [1]: 180 µmol/kg
pIC50 [3]: 3.00
inhibition at 1000 µM [6]: 69.5%
inhibition at 1000 µM [7]: 83%
Activity [2]: inactive

O=C(CBr)N[C@@H]1[C@@H](O)[C@@H](O)[C@@H](CO)O[C@H]1O
LD50 [1]: 1700 µmol/kg
Activity [2]: inactive

O=C(O)CF [FLUOROACETATE]
LD50 [1]: 100 µmol/kg
Activity [2]: inactive

O=C(CF)N[C@@H]1[C@@H](O)[C@@H](O)[C@@H](CO)O[C@H]1O
LD50 [1]: 740 µmol/kg
Activity [2]: inactive

NC(=O)CCl
pIC50 [3]: 3.70
Activity [2]: inactive

CC(=O)OC[C@H]1O[C@@H](OC(C)=O)[C@H](NC(=O)CCl)[C@@H](OC(C)=O)[C@@H]1OC(C)=O
Activity [4]: inactive
LD50 [1]: 940 µmol/kg
pIC50 [3]: 5.10
Activity [2]: inactive

CC(=O)OC[C@H]1O[C@@H](OC(C)=O)[C@H](NC(=O)CF)[C@@H](OC(C)=O)[C@H]1OC(C)=O
Activity [4]: inactive
LD50 [1]: 980 µmol/kg
pIC50 [3]: 4.22
Activity [2]: inactive

CC(=O)OC[C@H]1O[C@@H](OC(C)=O)[C@H](NC(=O)CF)[C@@H](OC(C)=O)[C@@H]1OC(C)=O
Activity [4]: inactive
LD50 [1]: 170 µmol/kg
pIC50 [3]: 4.22
Activity [2]: inactive

O=C(CCl)N[C@@H]1[C@@H](O)[C@H](O)[C@@H](CO)O[C@H]1O
Activity [4]: inactive
LD50 [1]: 2000 µmol/kg
pIC50 [3]: 3.40
inhibition at 400 µM [8]: 83%
Activity [2]: inactive
benzidine-positive cells % at 400 µM [9]: 24%

O=C(CCl)N[C@@H]1[C@@H](O)[C@@H](O)[C@@H](CO)O[C@H]1O
LD50 [1]: 1500 µmol/kg
Activity [2]: inactive
